Results on two molecules are retold here after ChEMBL document CHEMBL1800068 (J Med Chem, 2011).

Activity calls are given as the source filed them. No cut-off for these calls is given here.

The target in assay [1] is T1, Retinol-binding protein 4 (Homo sapiens, UniProt P02753). Kind of assay: Binding affinity to His-tagged recombinant human sRBP expressed in Escherichia coli BL21(DE3) assessed as disruption of sRBP-TTR protein interaction after 1 hr by SDS-PAGE and silver staining method. The essentials:
(§1)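 Compound was 100 μM, or 1, 10, 20, 50 and 100 μM for dose–response. Control was 10 μM ROH with no compound. Released free sRBP in the flow-through was analysed by SDS-PAGE; each run done at least three times.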

Assay [2] concerns the target T1, Retinol-binding protein 4. Kind of assay: Antagonist activity at His-tagged recombinant human sRBP […] assessed as disruption of ROH-sRBP-TTR protein interaction after 2 hr by TR-FRET assay. The format is functional. The essentials:
(§2)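 Apo His-sRBP (P. pastoris-expressed), 5 nM, with 100 nM biotinylated native TTR, 100 nM streptavidin-APC and 1 nM europium anti-His antibody. Inhibitor held at 10 μM while ROH was titrated, in 20 mM Tris-HCl pH 7.4, 150 mM NaCl, 1 mM EDTA, 0.01% BSA, 0.02% Tween 20.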

Assay [3] has as its target T1, Retinol-binding protein 4. Briefly: Antagonist activity at His-tagged recombinant human sRBP […] assessed as disruption of ROH-sRBP-TTR protein interaction after 2 hr by TR-FRET assay relative to control. The format is functional. The essentials: as §2
Background: Time-resolved FRET reads energy transfer from a long-lived donor to a nearby acceptor.

Assay [4] addresses T1, Retinol-binding protein 4. Briefly: Antagonist activity at His-tagged recombinant human sRBP expressed in Escherichia coli BL21(DE3) assessed as disruption of sRBP-TTR protein interaction after 2 hr by surface plasmon resonance assay. The format is functional. Summed up:
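SPR run at 25 °C on a Ni-NTA chip in HBS with 50 μM EDTA at 10 μL/min. Nickel activation, 5 min capture of 200 nM His-sRBP, 1 min compound pulse, then 5 min injection of 1 μM native untagged TTR preincubated with compound at 10 μM. Reference-surface corrected; regenerated with 0.3 mM EDTA; repeated three to five times.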
(In general: Surface plasmon resonance follows binding to a sensor surface in real time, without labels.)

The target in assay [5] is T1, Retinol-binding protein 4. Kind of assay: Binding affinity to His-tagged recombinant human sRBP expressed in Pichia pastoris assessed as apparent dissociation constant after 5 mins by fluorescence spectrophotometric analysis. The settings on record: read-out: Kd(app).
In assay [6] the target is T1, Retinol-binding protein 4. Briefly: Binding affinity to immobilized His-tagged recombinant human sRBP assessed as inhibition of sRBP and detergent treated HEK293 membrane interaction at 10 uM after 1 hr by surface plasmon resonance assay.
Assay [7] concerns the target T1, Retinol-binding protein 4. Kind of assay: Binding affinity to His-tagged recombinant human sRBP expressed in Escherichia coli BL21(DE3) assessed as disruption of sRBP-TTR protein interaction at 100 uM after 1 hr by SDS-PAGE and silver staining method relative to 10 uM ROH. Summed up: as §1

In the case of `COC(=O)COc1ccc(NC(=O)/C=C(C)/C=C/C=C(C)/C=C/C2=C(C)CCCC2(C)C)cc1`, the outcome in assay [1] and in assay [6] was Active. Further, the EC50 (commonly the concentration at which the effect is half-maximal) in assay [2] is 1260 nM. Further, the Ratio EC50 in assay [3] was 15. Moreover, the outcome in assay [4] was inactive. Moreover, the Kd in assay [5] turned out to be 131 nM.
`CC1=C(/C=C/C(C)=C/C=C/C(C)=C/C(=O)Nc2ccc(O)cc2)C(C)(C)CCC1`: the fold change (FC) in assay [7] worked out at 3. The result in assay [4] was Active. Also, the result in assay [6] was inactive.
